ChEMBL document CHEMBL2417536, “New pyridazine-fluorine derivatives: synthesis, chemistry and biological activity. Part II” (2013)
In brackets after ≈: the same amount, converted by molar mass.

How the values were obtained:
Bacillus subtilis [1] = experiment: Antibacterial activity against Bacillus subtilis assessed as growth inhibition at 4 mg/disc after 24 hrs by disc diffusion assay; type: functional
Outline: (§1)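 Disc diffusion. Suspension at 0.5 McFarland mixed 1/10 into Mueller Hinton agar. 5 mm sterile filter-paper discs, set in stainless steel cylinders, moistened with compound in chloroform at 4 mg/disc. Plates incubated 24 h at 30 °C; inhibition zone diameter (mm, mean) measured.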

Kocuria rhizophila [2] = experiment: Antibacterial activity against Sarcina luteus ATCC 9341 assessed as growth inhibition at 4 mg/disc after 24 hrs by disc diffusion assay; type: functional, DC2201; outline: as §1
Candida albicans = experiment: Antifungal activity against Candida albicans ATCC 10231 assessed as growth inhibition at 4 mg/disc after 48 hrs by disc diffusion assay; type: functional
Outline: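 Candida albicans suspension at 0.5 McFarland mixed 1/10 into Sabouraud agar. 5 mm filter-paper discs in steel cylinders, loaded with compound in chloroform at 4 mg/disc; nystatin control at 100 µg/disc. Incubated 48 h at 28 °C; inhibition zone diameter (mm) measured.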

Staphylococcus aureus [3] = experiment: Antibacterial activity against Staphylococcus aureus ATCC 25923 assessed as growth inhibition at 4 mg/disc after 24 hrs by disc diffusion assay; type: functional; outline: as §1
Escherichia coli [4] = experiment: Antibacterial activity against Escherichia coli ATCC 25922 assessed as growth inhibition at 4 mg/disc after 24 hrs by disc diffusion assay; type: functional; outline: as §1
Pseudomonas aeruginosa [5] = experiment: Antibacterial activity against Pseudomonas aeruginosa ATCC 27853 assessed as growth inhibition at 4 mg/disc after 24 hrs by disc diffusion assay; type: functional; outline: as §1
Staphylococcus aureus [6] = experiment: Antibacterial activity against Staphylococcus aureus ATCC 25923 assessed as growth inhibition after 24 hrs by broth microdilution assay; type: functional; settings: ATCC 25923, 24 h
Outline: (§2)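 Broth microdilution in Mueller Hinton broth. Inoculum adjusted to 0.5 McFarland. Compounds dissolved in 50% DMSO at 250 mg/mL (stock), then two-fold serial dilutions over 250 to 0.12 mg/mL. Further broth plus 5 µL inoculum added per well. Incubated 24 h at 37 °C, screened twice per organism. MIC is the lowest concentration with no visible growth; chloramphenicol MIC expressed in µg/mL.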

Bacillus subtilis [7] = experiment: Antibacterial activity against Bacillus subtilis assessed as growth inhibition after 24 hrs by broth microdilution assay; type: functional; outline: as §2
Kocuria rhizophila [8] = experiment: Antibacterial activity against Sarcina luteus ATCC 9341 assessed as growth inhibition after 24 hrs by broth microdilution assay; type: functional; settings: DC2201, 24 h; outline: as §2
Bacillus subtilis [9] = experiment: Antibacterial activity against Bacillus subtilis assessed as growth inhibition at 30 ug/disc after 24 hrs by disc diffusion assay; type: functional; settings: read-out: DIZ
Outline: (§3)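 Chloramphenicol control discs at 30 µg/disc on Mueller Hinton agar seeded 1/10 with 0.5 McFarland suspension. Incubated 24 h at 30 °C; inhibition zone diameter (mm) read.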

Pseudomonas aeruginosa [10] = experiment: Antibacterial activity against Pseudomonas aeruginosa ATCC 27853 assessed as growth inhibition at 30 ug/disc after 24 hrs by disc diffusion assay; type: functional; settings: ATCC 27853, 24 h, read-out: DIZ; outline: as §3
Escherichia coli [11] = experiment: Antibacterial activity against Escherichia coli ATCC 25922 assessed as growth inhibition at 30 ug/disc after 24 hrs by disc diffusion assay; type: functional; settings: ATCC 25922, 24 h, read-out: DIZ; outline: as §3
Staphylococcus aureus [12] = experiment: Antibacterial activity against Staphylococcus aureus ATCC 25923 assessed as growth inhibition at 30 ug/disc after 24 hrs by disc diffusion assay; type: functional; settings: ATCC 25923, 24 h, read-out: DIZ
Outline: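 Disc diffusion. A 0.5 McFarland bacterial suspension was mixed 1/10 with Mueller Hinton agar. Sterile 5 mm filter paper discs, set in sterile steel cylinders, were loaded at 30 µg/disc (the reference antibiotic dose; test compounds were 4 mg/disc in chloroform). Plates were incubated 24 h at 30 °C, and the inhibition zone diameter (mm, mean) was measured.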

Kocuria rhizophila [13] = experiment: Antibacterial activity against Sarcina luteus ATCC 9341 assessed as growth inhibition at 30 ug/disc after 24 hrs by disc diffusion assay; type: functional; settings: DC2201, 24 h, read-out: DIZ; outline: as §3

Compound | diameter of the inhibition zone (DIZ) (Bacillus subtilis [1]) [mm] | diameter of the inhibition zone (DIZ) (Kocuria rhizophila [2]) [mm] | diameter of the inhibition zone (DIZ) (Candida albicans) [mm] | diameter of the inhibition zone (DIZ) (Staphylococcus aureus [3]) [mm] | diameter of the inhibition zone (DIZ) (Escherichia coli [4]) [mm] | diameter of the inhibition zone (DIZ) (Pseudomonas aeruginosa [5]) [mm] | MIC (Staphylococcus aureus [6]) [µg/mL] | MIC (Bacillus subtilis [7]) [µg/mL] | MIC (Kocuria rhizophila [8]) [µg/mL] | zone of inhibition at 30 µg/disc (Bacillus subtilis [9]) [mm] | zone of inhibition at 30 µg/disc (Pseudomonas aeruginosa [10]) [mm] | zone of inhibition at 30 µg/disc (Escherichia coli [11]) [mm] | zone of inhibition at 30 µg/disc (Staphylococcus aureus [12]) [mm] | zone of inhibition at 30 µg/disc (Kocuria rhizophila [13]) [mm]
CCOC(=O)c1c(C(F)(F)F)c2cccnn2c1C(=O)c1ccc(F)cc1 | 31 | 41 | 29 | 30 | 34 | 16 |  |  |  |  |  |  |  | 
O=C(OCC(F)(F)F)[C@H]1C[C@H](C(=O)c2ccc(F)cc2)N2N=CC=C[C@@H]12 | 31 | 55 | 27 | 28 | 26 | 19 |  |  |  |  |  |  |  | 
CCOC(=O)[C@H]1[C@H](C(F)(F)F)[C@@H]2C=CC=NN2[C@H]1C(=O)c1ccc(C)cc1 | 38 | 61 | 31 | 29 | 27 | 21 | 4200 (≈ 11000 µM) | 200 (≈ 526 µM) | 90 (≈ 237 µM) |  |  |  |  | 
O=C(OCC(F)(F)F)[C@H]1C[C@H](C(=O)c2ccc(Cl)cc2)N2N=CC=C[C@@H]12 | 33 | 58 | 37 | 30 | 35 | 20 |  |  |  |  |  |  |  | 
O=C(N[C@H](CO)[C@H](O)c1ccc([N+](=O)[O-])cc1)C(Cl)Cl [CHLORAMPHENICOL] |  |  |  |  |  |  | 0.25 (≈ 0.774 µM) | 0.25 (≈ 0.774 µM) | 0.25 (≈ 0.774 µM) | 25 | 19 | 29 | 25 | 30
Cc1ccc(C(=O)[C@H]2C[C@H](C(=O)OCC(F)(F)F)[C@@H]3C=CC=NN23)cc1 | 39 | 59 | 30 | 30 | 28 | 20 | 3800 (≈ 10400 µM) | 180 (≈ 491 µM) | 110 (≈ 300 µM) |  |  |  |  | 
CCOC(=O)c1c(C(F)(F)F)c2cccnn2c1C(=O)c1ccc(Cl)cc1 | 38 | 44 | 26 | 29 | 42 | 18 |  |  |  |  |  |  |  | 
CCOC(=O)c1c(C(F)(F)F)c2cccnn2c1C(=O)c1ccc(C)cc1 | 36 | 60 | 32 | 49 | 40 | 19 | 160 (≈ 425 µM) | 220 (≈ 585 µM) | 100 (≈ 266 µM) |  |  |  |  | 
CCOC(=O)[C@H]1[C@H](C(F)(F)F)[C@@H]2C=CC=NN2[C@H]1C(=O)c1ccc(F)cc1 | 38 | 58 | 29 | 28 | 31 | 21 |  |  |  |  |  |  |  | 
